An excerpt weighted towards active compounds, which were near 4.9% of everything screened.
APP 5'UTR act = activators of APP 5'UTR luciferase reporter, primary screen, SH-SY5Y cells | SH-SY5Y APP 5'UTR luciferase reporter, luminescence; zero percent = DMSO vehicle wells | actives 1% (n = 190,000) | activation, % at 2 µM | AID 1276, 2008;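 active = activation above a set limit, based on mean plus 3 SD of controls, cut at about 140% in these data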
STAT3 activator = IL-6 driven STAT3 reporter potentiators, primary screen, U3A cells, luciferase, luminescence, MLSCN library; IL-6 STAT3-luciferase reporter; 100% = signal with IL-6 EC80 alone; AID 871, 2007; actives 0.91% (n = 190,000); activation (% of control), % at 5.6 µM;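 active = activation above the screen-wide mean of compound activation plus 3 SD, cut at about 130% in these data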
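Material: STAT3-luciferase reporter U3A cells; Probe or stimulus: IL-6 (33 ng/mL); Incubation: compound pre-incubation 1 h before IL-6, then 6 h stimulation at 37 °C; Technique: luminescence from STAT3-driven luciferase reporter; Evaluation: % activation versus median of IL-6-stimulated wells; Controls: IL-6-only high control.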
STAT1 act = STAT1 signaling activators, primary screen, cell-based, HTS, luciferase reporter | NIH 3T3 STAT1-luciferase reporter, IFN-gamma, luminescence; 100% = IFN-gamma alone, no compound | activation (% of control), % at 5.5 µM | actives 2.6% (n = 200,000);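 active = activation above the screen-wide mean activation plus 3 SD, cut at about 130% in these data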
NF-kB neuron act = activators of NF-kB expression in neurons, primary screen, cell-based, HTS; actives 1.6% (n = 190,000); AID 1239, 2008; fold change at 12.5 µM; human neuronal cells, NF-kB reporter expression; stronger effect = higher value; in the data active = fold change above about 3.3
STAT1 blocker = STAT1 signaling inhibitors, primary screen, cell-based, HTS, luciferase reporter; actives 0.35% (n = 200,000); NIH 3T3 STAT1-luciferase reporter, IFN-gamma, luminescence; inhibition, % at 5.5 µM;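 active = inhibition above a set limit, the mean inhibition across all tested compounds plus 3 SD, cut at about 34% in these data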
STAT3 inh = IL-6 driven STAT3 reporter inhibitors, primary screen, U3A cells, luciferase, luminescence, MLSCN library | IL-6 STAT3-luciferase reporter; host cell line lacks STAT1 | AID 862, 2007 | inhibition, % at 5.5 µM | actives 0.89% (n = 190,000);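 active = inhibition above the mean inhibition across all screened compounds plus 3 SD, cut at about 44% in these data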
Each line names hits and unclear results; the compound was inactive in the other large screens.

c1ccc(-c2cnc(-c3cccnc3)o2)cc1	STAT1 act 135
CN(c1cccc(NC(=O)CN(c2ccc(C34CC5CC(CC(C5)C3)C4)cc2)S(C)(=O)=O)c1)S(C)(=O)=O	none
CC(C)(C)c1ccc(OCC(=O)NNC(=O)c2cccnc2)cc1	none
Fc1ccc(C2c3[nH]c4ccccc4c3CCN2Cc2ccoc2)cc1 (configuration not stated)	none
Nc1nc(Nc2cccc(F)c2)nc2ccccc12	STAT1 act 145, NF-kB neuron act 5.3
O=C(N/N=C/c1ccccc1C(F)(F)F)c1ccc(O)cc1	STAT1 act 130
Cn1c(=O)[nH]c(Nc2ccccc2)c([N+](=O)[O-])c1=O	none
CCOC(=O)c1sc(NC(=O)C(C)(C)C)cc1C	STAT1 act 131.3
O=C(Nc1ccc2c(c1)CCC2)c1ccc(Br)o1	none
O=C1CCCCC1C(=O)c1cn(-c2ccc(Cl)c(Cl)c2)nn1 (configuration not stated)	STAT1 act 129
COc1ccc(N=Cc2c(O)c3ccccc3oc2=O)cc1	STAT1 act 139.8
COc1cccc(/C(=N/O)C2CC2c2ccc(Cl)cc2)c1 (configuration not stated)	none
CC(C)c1nnc(NC(=O)c2cccc(-n3cnnn3)c2)s1	none
O=C(Cn1cnc2ccccc2c1=O)c1ccc(Br)cc1	STAT1 act 144
c1ccc(C[n+]2cccc3c4ccccc4ccc32)cc1	STAT3 inh 60
CN1C2C=C3C(C#N)=C(N)C(C#N)(C#N)[C@H](c4c(F)cccc4F)[C@H]3C1CC2 (some centres not stated)	none
CCN(CC)CCNC(=O)C1c2cc(OC)c(OC)cc2C(=O)N(C)C1c1cccs1 (configuration not stated)	none
O=C(O)c1cccc(NC(=O)c2ccc3c(c2)C(=O)N(CC2CCCO2)C3=O)c1 (configuration not stated)	STAT1 blocker 37
O=C(/C=C/c1ccc(Cl)cc1Cl)N1CCc2ccccc21	STAT1 act 141
CS(=O)(=O)Oc1ccc(/C=N/NC(=O)c2ccncc2)cc1	none
CCc1nnc(NC(=O)CSc2ccc(-c3nc4ccc(C)cc4[nH]3)cn2)s1	APP 5'UTR act 138
Cc1ccc(/C=N\NC(=O)C2CN(S(=O)(=O)c3ccccc3)CCN2S(=O)(=O)c2ccccc2)cc1 (configuration not stated)	none
COc1ccc(CN2CCNC(=O)C2CC(=O)NCCc2c[nH]c3ccccc23)c(OC)c1 (configuration not stated)	none
Brc1cc2c(cc1/C=N/Nc1nc3ccccc3s1)OCO2	STAT1 act 132
CCOC(=O)c1c(C)[nH]c(C(=O)COC(=O)CCSc2ccccc2)c1C	none
CCCc1c(C)c2ccc(OCC(C)=O)cc2oc1=O	STAT1 act 131
CC(C1CC2CCC1C2)n1c(-c2ccco2)n[nH]c1=S (configuration not stated)	none
CCOC(=O)c1c(C)[nH]c(C2=NNC(=NC3CC3)SC2)c1C	APP 5'UTR act 158, STAT1 blocker 61, STAT3 inh 76
O=[N+]([O-])c1ccc(/C=N/Nc2ncc(-c3ccccc3)cn2)cc1	none
C=CCn1c(SCc2c(C(=O)OC)sc(N)c2C(=O)OC)nnc1-c1ccc(Br)cc1	none
CSc1ccccc1-c1nnc(-c2ccc(C)cc2)o1	STAT1 act 146, NF-kB neuron act 5
Cc1nnc(SCC(=O)Nc2cc(-c3cc(C)c(C)cc3C)nn2-c2ccccc2)s1	none
O=c1cc(-c2ccccc2)nc2nc(-c3ccccc3)[nH]n12	STAT3 activator 159, STAT1 act 156
O=C(CCc1nnc(-c2ccc(-c3ccccc3)cc2)o1)N1CCCCC1	none (no result: NF-kB neuron act)
CCc1nc2sccc2c(=O)[nH]1	none
Cn1cc([N+](=O)[O-])c(C(=O)Nc2ccc(C(=O)N3CCCCC3)cc2)n1	none
CCN=C(NCC)SC1CC(=O)N(c2ccc(F)cc2)C1=O (configuration not stated)	none
c1ccc(OCCSc2nnc3sc4ccccc4n23)cc1	STAT1 blocker 50.5, STAT3 inh 87.2
Nc1ccc2oc(C3CCCCC3)nc2c1	STAT1 act 132
Cc1ccc2nc(-c3ccc(SCC(=O)N4CCc5ccccc54)nc3)[nH]c2c1	STAT3 activator 143, STAT1 act 131
